From article PMC2766535 (Journal of separation science, 2009)

biological target: human serum albumin (HSA) (Homo sapiens, UniProt P02768); assay: frontal analysis, high-performance affinity chromatography on immobilized HSA; type: binding
In short: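 Fatty-acid-free HSA immobilized by Schiff base on diol silica (40 (± 2) mg HSA/g silica), packed in a 5 cm × 2.1 mm i.d. column. A column without HSA corrected for non-specific binding. Test compound (0.5 µM to 30 µM) in pH 7.4, 0.067 M potassium phosphate was applied at 0.5 mL/min, 37°C, until plateau. Detection at 260 nm; mean breakthrough times were used.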

Chain of human serum albumin (HSA) (P02768 25-609): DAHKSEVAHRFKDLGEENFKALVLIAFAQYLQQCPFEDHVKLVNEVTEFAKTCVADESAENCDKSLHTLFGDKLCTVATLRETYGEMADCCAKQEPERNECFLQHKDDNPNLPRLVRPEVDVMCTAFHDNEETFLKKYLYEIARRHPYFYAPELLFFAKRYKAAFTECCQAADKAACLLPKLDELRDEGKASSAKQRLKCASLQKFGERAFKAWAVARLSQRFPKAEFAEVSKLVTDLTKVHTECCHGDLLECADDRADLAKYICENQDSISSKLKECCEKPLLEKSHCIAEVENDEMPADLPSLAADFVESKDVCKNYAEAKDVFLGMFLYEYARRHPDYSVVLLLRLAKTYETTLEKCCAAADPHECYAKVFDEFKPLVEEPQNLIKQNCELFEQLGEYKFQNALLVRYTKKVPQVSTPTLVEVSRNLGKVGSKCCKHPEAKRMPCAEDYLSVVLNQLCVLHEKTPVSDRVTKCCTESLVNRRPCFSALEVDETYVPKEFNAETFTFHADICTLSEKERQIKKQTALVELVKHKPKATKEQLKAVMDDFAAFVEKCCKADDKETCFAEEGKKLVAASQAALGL

| Kd | Structure (SMILES) |
| --- | --- |
| 12.8 µM | CC(=O)c1c[nH]c2ccccc12 [3-Acetylindole] |
| 18.9 µM | Cc1c[nH]c2ccccc12 [3-Methylindole] |
| 1.03 µM | O=C(O)CCCc1c[nH]c2ccccc12 [Indole-3-butyric acid] |
| 8.33 µM | OCc1c[nH]c2ccccc12 [Indole-3-methanol] |
| 9.09 µM | O=C(O)CCc1c[nH]c2ccccc12 [Indole-3-propionic acid] |
